Assay results published in ChEMBL document CHEMBL1275347, “New fluoro derivatives of the pyrazolo[5,1-c][1,2,4]benzotriazine 5-oxide system: evaluation of fluorine binding properties in the benzodiazepine site on γ-aminobutyrric acid type A (GABA(A)) receptor. Design, synthesis, biological, and molecular modeling investigation” (J Med Chem, 2010).
The source made the active and inactive calls. The rule behind the calls is not given here.

Legend:
Bos taurus = organism: Bos taurus; assay: Displacement of [3H]Ro15-1788 from GABA(A) receptor benzodiazepine site in bovine brain membrane at 10 uM; assay type: cell membranes
Outline: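 Percent inhibition of specific [3H]Ro15-1788 binding to bovine cerebral cortex membranes in 50 mM Tris-citrate pH 7.4, measured with test compound at 10 μM.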

[1] = Displacement of [3H]Ro15-1788 from GABA(A) receptor benzodiazepine site in bovine brain membrane; assay type: cell membranes, Bos taurus
Outline: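 Bovine cerebral cortex membranes were diluted in 50 mM Tris-citrate pH 7.4 and used for [3H]Ro15-1788 displacement, with at least six test concentrations. Five experiments were run in triplicate. IC50 came from iterative curve fitting and Ki from Cheng-Prusoff, reported as mean ± SEM. Ki was derived only where inhibition at 10 μM exceeded 80%.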

Mus musculus [2] = assay: Effect on learning and memory process in CD1 albino mouse assessed as improvement in retention latency at 100 mg/kg, po after 24 hrs by passive avoidance test; assay type: functional, organism-based; design: dose 100 mg/kg
Outline: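 Passive avoidance in male CD-1 mice; flumazenil suspended in 1% carboxymethylcellulose, dosed 30 min before training; retention test 24 h later, retention latency recorded. 9-11 mice per group; mean ± SEM versus control.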

Mus musculus [3] = assay: Effect on learning and memory process in CD1 albino mouse assessed as improvement in retention latency at 10 mg/kg, po after 24 hrs by passive avoidance test; assay type: functional, organism-based; design: dose 10 mg/kg
Outline: (§1)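 Passive avoidance test in male CD-1 mice. Compounds were given po 30 min before training, and retention latency was tested 24 h later. n = 9-11 per group, mean ± SEM.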

Mus musculus [4] = assay: Toxicity in CD1 albino mouse assessed as number of falls from rod over 30 seconds at 30 mg/kg, po after 25 mins of drug administration by rotarod test; assay type: organism-based; design: dose 30 mg/kg, route oral; conditions: in vivo
Outline: (§2)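 Rota-rod test in male CD-1 mice dosed po in 1% CMC. Falls from the rod were counted over 30 s, 25 min after dosing. Methods give the rod speed as 24 rpm; the table gives 16 rpm. Values are mean ± SEM.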

Mus musculus [5] = assay: Anticonvulsant activity in CD1 albino mouse assessed as protection against pentylenetetrazole-induced shock and convulsion at 30 mg/kg, ip treated after 30 mins of pentylenetetrazole measured for 30 mins; assay type: functional; conditions: route intraperitoneal
Mus musculus [6] = assay: Anxiolytic activity in CD1 albino mouse at 3 mg/kg, po by light/dark box test; assay type: functional, organism-based; design: dose 3 mg/kg
Outline: (§3)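 Male CD-1 mice dosed po in 1% CMC 30 min before the light-dark box test. Each mouse was placed in the centre of the lit area facing away from the dark side and explored for 5 min. Transfers between compartments and time spent in the light were scored. n = 9-10 per group, mean ± SEM.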

Mus musculus [7] = assay: Toxicity in CD1 albino mouse assessed as myorelaxant activity over 35 mins at 30 mg/kg, po by grip-strength meter assay; assay type: organism-based; design: dose 30 mg/kg, route oral; conditions: in vivo
Outline: (§4)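 Grip-strength meter test in male CD-1 mice given compound po in 1% CMC 30 min before testing. Grip force was read in g at 35 min. Values are mean ± SEM.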

Mus musculus [8] = assay: Toxicity in CD1 albino mouse at 10 mg/kg, po in presence of 100 mg/kg, po flumazenil; assay type: organism-based; conditions: in vivo
Mus musculus [9] = assay: Anxiolytic activity in CD1 albino mouse at 30 mg/kg, po by light/dark box test; assay type: functional, organism-based; design: dose 30 mg/kg; outline: as §3
Mus musculus [10] = assay: Anxiolytic activity in CD1 albino mouse assessed as sleeping time at 10 mg/kg, po pretreated 30 mins before test; assay type: functional
Outline: (§5)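 Male CD-1 mice given compound po in 1% carboxymethylcellulose 30 min before ethanol (4 g/kg ip). Sleep time is the duration of loss of righting reflex, capped at 210 min. Values are mean ± SEM of treated mice.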

Mus musculus [11] = assay: Effect on learning and memory process in CD1 albino mouse assessed as improvement in retention latency at 3 mg/kg, po after 24 hrs by passive avoidance test; assay type: functional, organism-based; design: dose 3 mg/kg; outline: as §1
Mus musculus [12] = assay: Effect on duration of loss of righting reflex in ethanol-induced in CD1 albino mouse at 10 mg/kg, po preincubated 30 mins before ethanol challenge; assay type: functional, organism-based; design: dose 10 mg/kg; outline: as §5
Mus musculus [13] = assay: Anxiolytic activity in CD1 albino mouse at 10 mg/kg, po by light/dark box test; assay type: functional, organism-based; design: dose 10 mg/kg; outline: as §3
Mus musculus [14] = assay: Anticonvulsant activity in CD1 albino mouse assessed as protection against pentylenetetrazole-induced shock and convulsion at 10 mg/kg, ip treated after 30 mins of pentylenetetrazole measured for 30 mins; assay type: functional; conditions: route intraperitoneal
Mus musculus [15] = assay: Anxiolytic activity in CD1 albino mouse assessed as sleeping time at 3 mg/kg, po pretreated 30 mins before test; assay type: functional; outline: as §5
Mus musculus [16] = assay: Toxicity in CD1 albino mouse assessed as number of falls from rod over 30 seconds at 10 mg/kg, po after 25 mins of drug administration by rotarod test; assay type: organism-based; design: dose 10 mg/kg, route oral; conditions: in vivo; outline: as §2
Mus musculus [17] = assay: Toxicity in CD1 albino mouse assessed as myorelaxant activity over 35 mins at 10 mg/kg, po by grip-strength meter assay; assay type: organism-based; design: dose 10 mg/kg, route oral; conditions: in vivo; outline: as §4
Mus musculus [18] = assay: Effect on duration of loss of righting reflex in ethanol-induced in CD1 albino mouse at 3 mg/kg, po preincubated 30 mins before ethanol challenge; assay type: functional, organism-based; design: dose 3 mg/kg; outline: as §5
Mus musculus [19] = assay: Anxiolytic activity in CD1 albino mouse assessed as sleeping time at 1 mg/kg, ip pretreated 20 mins before test; assay type: functional; conditions: route intraperitoneal
Outline: (§6)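 Male CD-1 mice given diazepam ip (suspended in 1% carboxymethylcellulose) 20 min before test. Ethanol 4 g/kg ip injected […]; duration of loss of righting reflex taken as sleep time, capped at 210 min. Mean ± SEM; ANOVA with Scheffe post hoc test versus 1% CMC controls.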

Mus musculus [20] = assay: Anxiolytic activity in CD1 albino mouse assessed as sleeping time at 0.3 mg/kg, ip pretreated 20 mins before test; assay type: functional; conditions: route intraperitoneal; outline: as §6
Mus musculus [21] = assay: Anxiolytic activity in CD1 albino mouse at 10 mg/kg, po by light/dark box test in presence of 100 mg/kg, po flumazenil; assay type: functional, organism-based
Mus musculus [22] = assay: Effect on learning and memory process in CD1 albino mouse assessed as improvement in retention latency at 30 mg/kg, po after 24 hrs by passive avoidance test; assay type: functional, organism-based; design: dose 30 mg/kg; outline: as §1

SMILES: CCOC(=O)c1cnn2c1n[n+]([O-])c1cc(C(F)(F)F)ccc12
- inhibition (Bos taurus): 3%

SMILES: [O-][n+]1nc2c(Br)cnn2c2cc(C(F)(F)F)ccc21
- Ki [1]: 139 nM

SMILES: [O-][n+]1nc2c(F)cnn2c2cc(OCc3cccs3)ccc21
- Ki [1]: 93.3 nM

SMILES: [O-][n+]1nc2c(F)cnn2c2cc(OCc3ccco3)ccc21
- Ki [1]: 129 nM

SMILES: [O-][n+]1nc2c(F)cnn2c2cc(OCc3ccncc3)ccc21
- Ki [1]: 381 nM

SMILES: [O-][n+]1nc2c(F)cnn2c2cc(Cl)ccc21
- inhibition (Bos taurus): 50%

SMILES: [O-][n+]1nc2c(-c3cccs3)cnn2c2cc(C(F)(F)F)ccc21
- Ki [1]: 57 nM

SMILES: CCOC(=O)c1cnn2c1nnc1ccc(OC(F)F)cc12
- Ki [1]: 51.7 nM

SMILES: O=C(OCc1cccs1)c1cnn2c1n[n+]([O-])c1cc(C(F)(F)F)ccc12
- inhibition (Bos taurus): 34%

SMILES: [O-][n+]1nc2c(Cl)cnn2c2cc(C(F)(F)F)ccc21
- Ki [1]: 175 nM

SMILES: CCOC(=O)c1ncn2c1CN(C)C(=O)c1cc(F)ccc1-2
- Activity (Mus musculus [2]): Active

SMILES: O=C(OCc1cccs1)c1cnn2c1n[n+]([O-])c1ccc(C(F)(F)F)cc12
- Activity (Mus musculus [3]): Active
- Activity (Mus musculus [4]): 0.2
- Activity (Mus musculus [5]): 0%
- Activity (Mus musculus [6]): Active
- Activity (Mus musculus [7]): 57.9 g
- Activity (Mus musculus [8]): Non-toxic
- Activity (Mus musculus [9]): Active
- Time (Mus musculus [10]): 40.8 s
- Activity (Mus musculus [11]): Active
- Activity (Mus musculus [12]): inactive
- Activity (Mus musculus [13]): Active
- Activity (Mus musculus [14]): 0%
- Time (Mus musculus [15]): 48.6 s
- Activity (Mus musculus [16]): 0.1
- Activity (Mus musculus [17]): 52.6 g
- Activity (Mus musculus [18]): inactive
- Ki [1]: 10 nM

SMILES: COc1ccccc1C(=O)c1cnn2c1n[n+]([O-])c1ccc(C(F)(F)F)cc12
- Ki [1]: 1540 nM

SMILES: COc1ccccc1COc1ccc2c(c1)n1ncc(F)c1n[n+]2[O-]
- Ki [1]: 3.19 nM

SMILES: [O-][n+]1nc2c(-c3ccoc3)cnn2c2cc(C(F)(F)F)ccc21
- Ki [1]: 112 nM

SMILES: COc1ccccc1COC(=O)c1cnn2c1n[n+]([O-])c1cc(C(F)(F)F)ccc12
- inhibition (Bos taurus): 38%

SMILES: CN1C(=O)CN=C(c2ccccc2)c2cc(Cl)ccc21 [DIAZEPAM]
- Time (Mus musculus [19]): 14.5 s
- Ki [1]: 10 nM
- Time (Mus musculus [20]): 134.5 s

SMILES: [O-][n+]1nc2c(I)cnn2c2cc(C(F)(F)F)ccc21
- Ki [1]: 18 nM

SMILES: FC(F)Oc1ccc2nnc3c(I)cnn3c2c1
- Ki [1]: 5.01 nM

SMILES: COc1ccccc1COC(=O)c1cnn2c1n[n+]([O-])c1ccc(C(F)(F)F)cc12
- Activity (Mus musculus [3]): inactive
- Activity (Mus musculus [4]): 0.2
- Activity (Mus musculus [5]): 0%
- Activity (Mus musculus [7]): 48.5 g
- Activity (Mus musculus [21]): inactive
- Time (Mus musculus [10]): 54.3 s
- Activity (Mus musculus [12]): inactive
- Activity (Mus musculus [13]): Active
- Activity (Mus musculus [14]): 0%
- Time (Mus musculus [15]): 36.2 s
- Activity (Mus musculus [16]): 0.2
- Activity (Mus musculus [17]): 51.7 g
- Activity (Mus musculus [18]): inactive
- Ki [1]: 5.8 nM

SMILES: CCOC(=O)c1cnn2c1n[n+]([O-])c1ccc(OC(F)F)cc12
- Ki [1]: 5.75 nM

SMILES: O=C(OCc1cccs1)c1cnn2c1nnc1ccc(OC(F)F)cc12
- Ki [1]: 1.04 nM

SMILES: O=C(c1cccs1)c1cnn2c1n[n+]([O-])c1ccc(C(F)(F)F)cc12
- Ki [1]: 164 nM

SMILES: C#CCOc1ccc2c(c1)n1ncc(F)c1n[n+]2[O-]
- Ki [1]: 268 nM

SMILES: [O-][n+]1nc2c(Br)cnn2c2ccc(C(F)(F)F)cc21
- inhibition (Bos taurus): 38%

SMILES: [O-][n+]1nc2c(I)cnn2c2cc(OC(F)F)ccc21
- Activity (Mus musculus [3]): inactive
- Activity (Mus musculus [11]): inactive
- Activity (Mus musculus [13]): Active
- Activity (Mus musculus [22]): inactive
- Activity (Mus musculus [14]): 0%
- Ki [1]: 2.47 nM

SMILES: [O-][n+]1nc2c(F)cnn2c2cc(OCc3ccccc3OC(F)(F)F)ccc21
- inhibition (Bos taurus): 27%

SMILES: CCOC(=O)c1cnn2c1n[n+]([O-])c1ccc(C(F)(F)F)cc12
- Ki [1]: 316 nM

SMILES: [O-][n+]1nc2c(-c3ccsc3)cnn2c2cc(C(F)(F)F)ccc21
- Ki [1]: 192 nM
